Experimental data from ChEMBL document CHEMBL4477207, “Discovery of Novel 3-Quinoline Carboxamides as Potent, Selective, and Orally Bioavailable Inhibitors of Ataxia Telangiectasia Mutated (ATM) Kinase” (J Med Chem, 2016).
Converted amounts (≈) assume the structure as drawn. Each block holds one compound with its values, some of them ahead of it. The source made the active and inactive calls. The calls are words filed in the database; no cut-off is given here.

What was measured:
[1] = Volume of distribution at steady state in Han Wistar rat at 2 mg/kg, iv or 5 mg/kg, po; assay type: ADME, organism-based; details: in vivo, read-out: Vdss
[2] = Clearance in dog at 1 mg/kg, iv or 2 mg/kg, po; assay type: ADME, organism-based, Canis lupus familiaris; details: in vivo
[3] = Clearance in Han Wistar rat at 2 mg/kg, iv or 5 mg/kg, po; assay type: ADME, organism-based; details: in vivo
[4] = Thermodynamic solubility of the compound in 0.1M aqueous phosphate buffer at pH 7.4 after 24 hrs by LC-UV analysis; assay type: physicochemical; details: read-out: Therm_solubility
Procedure, shortened: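 Solid samples equilibrated in 0.1 M aqueous phosphate buffer, pH 7.4, for 24 h at 25 °C.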

[5] = Apparent permeability from apical to basolateral side in human Caco2 cells; assay type: ADME, cell-based; details: Caco-2
[6] = Fraction unbound in human plasma by equilibrium dialysis method; assay type: ADME, cell-free
[7] = Fraction unbound in mouse plasma by equilibrium dialysis method; assay type: ADME, cell-free
[8] = Fraction unbound in rat plasma by equilibrium dialysis method; assay type: ADME, cell-free
[9] = Fraction unbound in dog plasma by equilibrium dialysis method; assay type: ADME, cell-free, Canis lupus familiaris
[10] = Intrinsic clearance in human hepatocytes assessed per million cells; assay type: ADME, cell-based, Hepatocyte; details: read-out: CLH
Procedure, shortened: (§1)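 Intrinsic clearance measured in hepatocytes of each species, reported as µL/min/10⁶ cells.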

[11] = Intrinsic clearance in mouse hepatocytes assessed per million cells; assay type: ADME, cell-based, Hepatocyte; details: read-out: CLH; procedure, shortened: as §1
[12] = Intrinsic clearance in rat hepatocytes assessed per million cells; assay type: ADME, cell-based, Hepatocyte; details: read-out: CLH; procedure, shortened: as §1
[13] = Intrinsic clearance in dog hepatocytes assessed per million cells; assay type: ADME, cell-based, Canis lupus familiaris, Hepatocyte; details: read-out: CLH; procedure, shortened: as §1
[14] = Volume of distribution at steady state in dog at 1 mg/kg, iv or 2 mg/kg, po; assay type: ADME, organism-based, Canis lupus familiaris; details: in vivo, read-out: Vdss
[15] = Oral bioavailability in Han Wistar rat at 5 mg/kg; assay type: ADME, organism-based; details: in vivo
[16] = Oral bioavailability in dog at 2 mg/kg; assay type: ADME, organism-based, Canis lupus familiaris; details: in vivo
[17] = AUC (0 to 24 hrs) in nude mouse at 50 mg/kg, po; assay type: ADME, organism-based; parameters: dose 50 mg/kg, time < 24 hr, route oral; details: in vivo
Procedure, shortened: (§2)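 Nude mice, single oral dose of 50 mg/kg. Vehicle was either a propylene glycol aqueous solution or 10% DMSO:90% captisol solution.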

[18] = target: Serine/threonine-protein kinase mTOR (Homo sapiens, UniProt P42345); experiment: Inhibition of C-terminal FLAG-tagged recombinant mTOR (1362 to 2549 residues) (unknown origin) using Biotin-Ahx-Lys-Lys-Ala-Asn-Gln-Val-Phe-Leu-Gly-Phe-Thr-Tyr-Val-Ala-Pro-Ser-Val-Leu-Glu-Ser-Val-Lys-Glu-NH2 as substrate after 90 mins by AlphaScreen assay
[19] = target: T1, DNA-dependent protein kinase catalytic subunit (Homo sapiens, UniProt P78527); experiment: Inhibition of DNAPK (unknown origin) using p53-based peptide substrate preincubated for 5 min prior to ATP addition
[20] = target: T2, Phosphatidylinositol 4,5-bisphosphate 3-kinase catalytic subunit alpha isoform (Homo sapiens, UniProt P42336); experiment: Inhibition of human recombinant PI3Kalpha using PIP2/ATP as substrate incubated for 20 mins followed by substrate addition by Kinase Glo reagent based luminescence assay
T2 sequence (P42336 whole entry, canonical isoform): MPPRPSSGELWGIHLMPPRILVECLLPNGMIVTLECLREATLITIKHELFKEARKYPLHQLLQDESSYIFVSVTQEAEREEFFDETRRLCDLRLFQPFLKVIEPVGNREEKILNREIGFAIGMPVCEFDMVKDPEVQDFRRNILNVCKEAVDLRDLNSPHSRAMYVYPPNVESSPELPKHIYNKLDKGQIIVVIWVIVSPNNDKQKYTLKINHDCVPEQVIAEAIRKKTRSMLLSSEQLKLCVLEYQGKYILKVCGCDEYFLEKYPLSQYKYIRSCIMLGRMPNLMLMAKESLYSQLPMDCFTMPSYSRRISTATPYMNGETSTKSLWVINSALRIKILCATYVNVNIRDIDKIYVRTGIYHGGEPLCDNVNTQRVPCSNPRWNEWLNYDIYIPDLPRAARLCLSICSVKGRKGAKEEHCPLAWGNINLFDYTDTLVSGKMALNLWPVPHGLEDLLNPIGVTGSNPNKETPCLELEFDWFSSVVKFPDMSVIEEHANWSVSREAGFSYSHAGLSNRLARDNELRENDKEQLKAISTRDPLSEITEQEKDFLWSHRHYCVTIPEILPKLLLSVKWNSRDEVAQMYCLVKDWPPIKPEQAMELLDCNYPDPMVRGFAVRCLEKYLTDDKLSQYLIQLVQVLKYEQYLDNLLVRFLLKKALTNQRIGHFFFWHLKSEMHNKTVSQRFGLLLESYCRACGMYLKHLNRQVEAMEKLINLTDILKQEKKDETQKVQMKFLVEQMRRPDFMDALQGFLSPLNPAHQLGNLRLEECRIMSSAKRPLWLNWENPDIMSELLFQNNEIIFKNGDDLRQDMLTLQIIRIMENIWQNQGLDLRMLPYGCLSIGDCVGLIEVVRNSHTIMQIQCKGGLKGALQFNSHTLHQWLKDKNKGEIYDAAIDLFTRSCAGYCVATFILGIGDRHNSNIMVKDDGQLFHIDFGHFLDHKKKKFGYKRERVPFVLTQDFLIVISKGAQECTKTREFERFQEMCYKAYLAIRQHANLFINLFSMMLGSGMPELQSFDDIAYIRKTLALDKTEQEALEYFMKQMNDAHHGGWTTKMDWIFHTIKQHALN

[21] = target: T3, Phosphatidylinositol 4,5-bisphosphate 3-kinase catalytic subunit beta isoform (Homo sapiens, UniProt P42338); experiment: Inhibition of human recombinant PI3Kbeta using PIP2/ATP as substrate incubated for 20 mins followed by substrate addition by Kinase Glo reagent based luminescence assay
T3 sequence (P42338 whole entry, canonical isoform): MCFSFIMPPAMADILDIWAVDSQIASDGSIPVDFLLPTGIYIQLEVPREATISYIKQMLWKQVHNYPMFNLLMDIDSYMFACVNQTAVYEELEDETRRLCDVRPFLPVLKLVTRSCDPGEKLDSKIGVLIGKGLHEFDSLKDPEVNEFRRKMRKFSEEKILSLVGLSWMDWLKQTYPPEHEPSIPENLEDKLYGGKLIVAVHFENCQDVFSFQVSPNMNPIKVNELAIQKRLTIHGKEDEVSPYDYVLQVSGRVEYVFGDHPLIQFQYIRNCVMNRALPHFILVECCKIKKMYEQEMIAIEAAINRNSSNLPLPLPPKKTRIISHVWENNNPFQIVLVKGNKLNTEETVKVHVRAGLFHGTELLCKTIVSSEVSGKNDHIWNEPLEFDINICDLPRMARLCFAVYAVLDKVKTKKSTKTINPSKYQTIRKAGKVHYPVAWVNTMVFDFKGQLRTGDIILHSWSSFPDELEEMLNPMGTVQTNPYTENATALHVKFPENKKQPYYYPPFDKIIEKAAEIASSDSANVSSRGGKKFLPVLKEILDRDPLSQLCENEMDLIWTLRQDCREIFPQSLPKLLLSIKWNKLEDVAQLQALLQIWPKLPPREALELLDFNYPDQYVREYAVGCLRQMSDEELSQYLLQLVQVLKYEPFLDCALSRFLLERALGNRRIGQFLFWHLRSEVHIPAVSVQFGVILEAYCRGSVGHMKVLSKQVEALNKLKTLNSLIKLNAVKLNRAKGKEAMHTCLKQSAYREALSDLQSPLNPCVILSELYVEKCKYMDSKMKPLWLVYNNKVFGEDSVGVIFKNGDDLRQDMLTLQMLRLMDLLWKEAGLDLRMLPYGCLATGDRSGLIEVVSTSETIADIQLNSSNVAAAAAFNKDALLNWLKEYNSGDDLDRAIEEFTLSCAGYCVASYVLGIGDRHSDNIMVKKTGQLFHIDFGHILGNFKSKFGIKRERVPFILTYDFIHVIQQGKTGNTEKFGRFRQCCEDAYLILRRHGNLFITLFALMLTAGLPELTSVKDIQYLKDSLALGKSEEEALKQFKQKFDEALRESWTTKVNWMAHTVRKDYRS

[22] = target: Phosphatidylinositol 4,5-bisphosphate 3-kinase catalytic subunit gamma isoform (Homo sapiens, UniProt P48736); experiment: Inhibition of human recombinant PI3Kgamma using PIP2/ATP as substrate incubated for 20 mins followed by substrate addition by Kinase Glo reagent based luminescence assay
Chain of Phosphatidylinositol 4,5-bisphosphate 3-kinase catalytic subunit gamma isoform (P48736 whole entry, canonical isoform): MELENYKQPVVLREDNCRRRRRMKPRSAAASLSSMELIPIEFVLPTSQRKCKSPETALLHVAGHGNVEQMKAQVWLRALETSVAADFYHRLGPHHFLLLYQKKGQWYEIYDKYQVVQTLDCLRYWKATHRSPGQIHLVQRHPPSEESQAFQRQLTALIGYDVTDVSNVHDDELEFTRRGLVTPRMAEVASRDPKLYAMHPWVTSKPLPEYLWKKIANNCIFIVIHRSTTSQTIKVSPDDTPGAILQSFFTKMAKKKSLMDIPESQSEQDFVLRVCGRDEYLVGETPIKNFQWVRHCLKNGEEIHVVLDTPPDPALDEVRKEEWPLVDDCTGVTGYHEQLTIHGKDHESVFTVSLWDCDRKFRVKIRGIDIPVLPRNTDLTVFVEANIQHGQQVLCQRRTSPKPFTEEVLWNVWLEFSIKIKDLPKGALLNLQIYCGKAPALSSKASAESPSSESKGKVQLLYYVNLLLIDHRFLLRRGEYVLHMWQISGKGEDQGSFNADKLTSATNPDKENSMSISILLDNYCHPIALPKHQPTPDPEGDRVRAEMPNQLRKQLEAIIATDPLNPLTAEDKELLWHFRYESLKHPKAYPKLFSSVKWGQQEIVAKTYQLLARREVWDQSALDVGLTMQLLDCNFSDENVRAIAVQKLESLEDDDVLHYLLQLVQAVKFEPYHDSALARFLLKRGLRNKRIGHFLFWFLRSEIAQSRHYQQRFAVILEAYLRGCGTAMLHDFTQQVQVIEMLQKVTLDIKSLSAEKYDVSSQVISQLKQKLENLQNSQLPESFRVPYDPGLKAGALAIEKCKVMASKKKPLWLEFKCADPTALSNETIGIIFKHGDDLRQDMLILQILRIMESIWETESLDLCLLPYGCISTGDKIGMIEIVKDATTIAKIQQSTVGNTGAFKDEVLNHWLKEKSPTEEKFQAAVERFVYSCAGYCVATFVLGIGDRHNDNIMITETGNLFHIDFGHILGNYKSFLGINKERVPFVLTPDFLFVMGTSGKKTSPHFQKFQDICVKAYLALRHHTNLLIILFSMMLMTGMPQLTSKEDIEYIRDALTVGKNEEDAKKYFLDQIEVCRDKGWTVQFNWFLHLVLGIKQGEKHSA

[23] = target: Glycogen synthase kinase-3 beta (Homo sapiens, UniProt P49841); experiment: Inhibition of GSK3beta (unknown origin)
Chain of Glycogen synthase kinase-3 beta (P49841 whole entry): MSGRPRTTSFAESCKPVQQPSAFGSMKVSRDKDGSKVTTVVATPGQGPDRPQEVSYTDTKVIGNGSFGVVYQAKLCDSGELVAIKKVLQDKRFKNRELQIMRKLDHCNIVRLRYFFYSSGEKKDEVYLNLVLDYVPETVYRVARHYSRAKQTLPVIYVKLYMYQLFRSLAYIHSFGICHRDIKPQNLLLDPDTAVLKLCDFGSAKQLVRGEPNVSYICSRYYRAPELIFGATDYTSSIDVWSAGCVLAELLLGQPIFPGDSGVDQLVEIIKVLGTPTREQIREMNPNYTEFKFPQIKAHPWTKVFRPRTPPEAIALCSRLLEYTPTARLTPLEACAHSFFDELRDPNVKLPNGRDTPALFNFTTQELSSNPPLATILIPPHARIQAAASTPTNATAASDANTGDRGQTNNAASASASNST

[24] = target: Vascular endothelial growth factor receptor 2 (Homo sapiens, UniProt P35968); experiment: Inhibition of KDR (unknown origin)
Chain of Vascular endothelial growth factor receptor 2 (P35968 whole entry): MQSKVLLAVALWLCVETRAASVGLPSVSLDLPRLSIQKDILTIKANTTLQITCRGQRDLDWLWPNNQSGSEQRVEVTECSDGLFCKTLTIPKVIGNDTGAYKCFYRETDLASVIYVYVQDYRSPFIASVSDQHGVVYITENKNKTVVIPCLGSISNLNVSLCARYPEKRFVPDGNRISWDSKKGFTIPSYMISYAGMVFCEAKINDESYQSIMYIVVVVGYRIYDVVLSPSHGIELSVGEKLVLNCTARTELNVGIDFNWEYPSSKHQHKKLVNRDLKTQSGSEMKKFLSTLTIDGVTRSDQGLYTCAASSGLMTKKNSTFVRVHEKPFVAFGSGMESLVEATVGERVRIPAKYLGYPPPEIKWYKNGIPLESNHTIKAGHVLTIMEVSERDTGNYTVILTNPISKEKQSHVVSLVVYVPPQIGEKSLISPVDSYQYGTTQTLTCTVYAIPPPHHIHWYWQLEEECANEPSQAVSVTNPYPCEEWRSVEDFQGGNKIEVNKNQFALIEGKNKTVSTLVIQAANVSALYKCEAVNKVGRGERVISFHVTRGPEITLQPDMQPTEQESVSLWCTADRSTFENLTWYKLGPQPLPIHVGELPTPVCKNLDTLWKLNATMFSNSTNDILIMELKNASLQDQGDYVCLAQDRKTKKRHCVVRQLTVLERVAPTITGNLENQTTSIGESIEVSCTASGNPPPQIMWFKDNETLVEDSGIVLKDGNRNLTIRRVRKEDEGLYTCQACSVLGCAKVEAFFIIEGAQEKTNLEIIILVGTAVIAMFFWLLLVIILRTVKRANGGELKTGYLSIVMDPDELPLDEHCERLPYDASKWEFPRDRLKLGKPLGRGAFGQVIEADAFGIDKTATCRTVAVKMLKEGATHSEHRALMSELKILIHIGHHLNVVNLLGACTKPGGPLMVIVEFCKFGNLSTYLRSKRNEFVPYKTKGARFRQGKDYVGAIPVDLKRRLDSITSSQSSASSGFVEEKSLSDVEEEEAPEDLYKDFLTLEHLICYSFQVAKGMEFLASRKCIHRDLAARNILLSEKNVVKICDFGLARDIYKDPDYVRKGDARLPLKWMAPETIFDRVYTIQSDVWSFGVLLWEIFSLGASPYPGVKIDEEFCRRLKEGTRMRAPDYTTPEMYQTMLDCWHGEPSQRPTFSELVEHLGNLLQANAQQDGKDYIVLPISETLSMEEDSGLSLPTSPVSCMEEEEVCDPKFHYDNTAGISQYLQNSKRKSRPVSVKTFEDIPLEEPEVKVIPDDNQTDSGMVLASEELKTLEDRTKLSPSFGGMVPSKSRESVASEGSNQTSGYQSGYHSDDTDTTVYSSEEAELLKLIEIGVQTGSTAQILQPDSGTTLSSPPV

[25] = target: T1, DNA-dependent protein kinase catalytic subunit; experiment: Inhibition of DNAPK phosphorylation at Ser-2056 residue in human HT-29 cells; assay type: cell-based
[26] = target: Dual specificity protein kinase CLK1 (Homo sapiens) (UniProt P49759); experiment: Inhibition of N-terminal His6-tagged recombinant human CLK1 (130-end residues) expressed in baculovirus infected Sf21 cells at 1 uM relative to control
[27] = target: Dual specificity protein kinase CLK4 (Homo sapiens) (UniProt Q9HAZ1); experiment: Inhibition of recombinant human CLK4 at 1 uM
[28] = target: T4, Tyrosine-protein kinase Mer (Homo sapiens) (UniProt Q12866); experiment: Inhibition of N-terminal GST-tagged recombinant human Mer (557 to 882 residues) expressed in baculovirus infected Sf21 cells using GGMEDIYFEFMGGKKK as substrate at 1 uM relative to control
T4 sequence (whole entry): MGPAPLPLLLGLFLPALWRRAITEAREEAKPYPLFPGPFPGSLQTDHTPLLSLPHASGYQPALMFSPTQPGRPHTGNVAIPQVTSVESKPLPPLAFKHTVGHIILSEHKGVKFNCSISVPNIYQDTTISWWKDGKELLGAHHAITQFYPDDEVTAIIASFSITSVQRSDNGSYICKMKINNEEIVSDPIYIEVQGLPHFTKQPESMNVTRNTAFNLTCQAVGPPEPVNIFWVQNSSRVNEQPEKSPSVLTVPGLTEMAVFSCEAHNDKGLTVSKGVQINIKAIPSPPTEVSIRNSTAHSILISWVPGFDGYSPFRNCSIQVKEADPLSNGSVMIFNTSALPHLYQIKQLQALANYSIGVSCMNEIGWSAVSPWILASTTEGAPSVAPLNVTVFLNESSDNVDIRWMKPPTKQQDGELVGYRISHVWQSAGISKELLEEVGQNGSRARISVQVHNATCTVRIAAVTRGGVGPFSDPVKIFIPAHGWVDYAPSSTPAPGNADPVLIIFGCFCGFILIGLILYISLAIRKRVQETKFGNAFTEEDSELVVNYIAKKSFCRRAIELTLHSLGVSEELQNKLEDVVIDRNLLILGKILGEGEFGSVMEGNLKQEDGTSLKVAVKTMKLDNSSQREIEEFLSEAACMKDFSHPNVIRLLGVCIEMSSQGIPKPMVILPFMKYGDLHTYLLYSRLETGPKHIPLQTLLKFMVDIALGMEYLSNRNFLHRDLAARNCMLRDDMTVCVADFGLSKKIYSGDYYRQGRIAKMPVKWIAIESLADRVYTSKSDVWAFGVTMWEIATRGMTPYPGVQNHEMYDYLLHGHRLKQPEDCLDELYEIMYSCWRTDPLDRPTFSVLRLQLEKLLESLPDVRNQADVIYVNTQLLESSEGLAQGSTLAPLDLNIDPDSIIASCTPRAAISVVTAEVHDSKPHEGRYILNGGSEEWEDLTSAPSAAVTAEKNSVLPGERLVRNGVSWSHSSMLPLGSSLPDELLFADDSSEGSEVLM

SW-620 = experiment: Antitumor activity against human SW620 cells xenografted in immunocompromised athymic Swiss nude mouse assessed as tumor growth inhibition at 50 mg/kg bid administered via oral gavage for 3 days a week for 3 weeks regime after 24 hrs of topoisomerase-1 inhibitor irinotecan administration; assay type: functional, organism-based
[29] = target: T2, Phosphatidylinositol 4,5-bisphosphate 3-kinase catalytic subunit alpha isoform; experiment: Inhibition of PI3Kalpha in human BT474 cells assessed as reduction in AKT phosphorylation at Thr-308 residue; assay type: cell-based
[30] = target: T3, Phosphatidylinositol 4,5-bisphosphate 3-kinase catalytic subunit beta isoform; experiment: Inhibition of PI3Kbeta (unknown origin) by cell based assay
Mus musculus = experiment: Time duration during which free plasma concentration stays above in-vitro ATM IC50 level in nude mouse at 50 mg/kg, po; assay type: ADME, organism-based; details: in vivo; procedure, shortened: as §2
[31] = Cmax in nude mouse at 50 mg/kg, po; assay type: ADME, organism-based; parameters: dose 50 mg/kg, route oral; details: in vivo; procedure, shortened: as §2
in vitro [32] = details: human, hepatocytes
in vitro [33] = details: rat, hepatocytes
physchem = details: octanol/buffer, pH 7.4
[34] = target: T5, Serine-protein kinase ATM (Homo sapiens, UniProt Q13315); experiment: Inhibition of ATM (unknown origin) using p53 as substrate incubated for 30 mins followed by substrate addition measured after 2 hrs in presence of ATP by HTRF method
[35] = target: T5, Serine-protein kinase ATM; experiment: Inhibition of ATM phosphorylation at Ser-1981 residue in human HT-29 cells incubated for 1 hr followed by X-ray irradiation by Hoechst staining based fluorescence plate reader analysis; assay type: cell-based
[36] = target: Serine/threonine-protein kinase ATR (Homo sapiens, UniProt Q13535); experiment: Inhibition of ATR in human HT-29 cells assessed as reduction in Chk1 phosphorylation at Ser-345 residue after 60 mins in presence of 4-nitroquinoline-1-oxide by Hoechst 33258 staining based plate reader analysis; assay type: cell-based
Homo sapiens [37] = organism: Homo sapiens; experiment: Selectivity ratio of IC50 for DNAPK (unknown origin) to IC50 for ATM (unknown origin)
Procedure, shortened: (§3)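 Enzymatic selectivity calculated as the off-target enzyme IC50 over the ATM enzyme IC50. IC50s in µM, taken as means of at least 3 (ATM) or 2 (other enzymes) independent measurements.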

Homo sapiens [38] = organism: Homo sapiens; experiment: Selectivity ratio of IC50 for human recombinant PI3Kalpha to IC50 for ATM (unknown origin); procedure, shortened: as §3
Homo sapiens [39] = organism: Homo sapiens; experiment: Selectivity ratio of IC50 for C-terminal FLAG-tagged recombinant mTOR (1362 to 2549 residues) (unknown origin) to IC50 for ATM (unknown origin); procedure, shortened: as §3
Homo sapiens [40] = organism: Homo sapiens; experiment: Selectivity ratio of IC50 for human recombinant PI3Kbeta to IC50 for ATM (unknown origin); procedure, shortened: as §3
Homo sapiens [41] = organism: Homo sapiens; experiment: Selectivity ratio of IC50 for ATR in human HT-29 cells to IC50 for ATM in human HT-29 cells; assay type: cell-based
[42] = target: Voltage-gated inwardly rectifying potassium channel KCNH2 (Homo sapiens, UniProt Q12809)
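Wherever logD is given: determined by the shake flask method.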

- Vd [1]: 1 L/kg
- clearance [2]: 13 mL/min/kg
- clearance [3]: 13 mL/min/kg
- solubility thermodynamic at 24 h [4]: 69 µM (≈ 30 µg/mL)
- Papp A→B [5]: 14 ×10⁻⁶ cm/s
- fraction unbound [6]: 0.18
- fraction unbound [7]: 0.17
- fraction unbound [8]: 0.12
- fraction unbound [9]: 0.18
- hepatocyte CLint [10]: < 1.5 µL/min/1e6 cells
- hepatocyte CLint [11]: 28 µL/min/1e6 cells
- hepatocyte CLint [12]: 5.3 µL/min/1e6 cells
- hepatocyte CLint [13]: 2 µL/min/1e6 cells
- Vd [14]: 1.4 L/kg
- bioavailability [15]: 29%
- bioavailability [16]: 71%
- AUC(0-t) at 24 h [17]: 33 µM·h
- IC50 [18]: 1480 nM
- IC50 [19]: 370 nM
- IC50 [20]: 445 nM
- IC50 [21]: 12800 nM
- IC50 [22]: 7100 nM
- IC50 [23]: > 100000 nM
- IC50 [24]: 79000 nM
- IC50 [25]: > 30000 nM
- inhibition [26]: 57%
- inhibition [27]: 55%
- inhibition [28]: 56%
- IC50 [29]: 18800 nM
- IC50 [30]: > 17500 nM
- Time (Mus musculus): 10 h
- Cmax [31]: 17 µM
- hepatocyte CLint at 1.5 h (in vitro [32]): < 1.5 µL/min/1e6 cells
- hepatocyte CLint at 1.5 h (in vitro [33]): 5.3 µL/min/1e6 cells
- logD (physchem): 2.7
SMILES: COCc1ccc(-c2cc3c(N[C@@H](C)c4ccn(C)n4)c(C(N)=O)cnc3cc2F)cn1
- TGI (SW-620): Active

- IC50 [34]: 8 nM
- IC50 [35]: 820 nM
- IC50 [36]: 4400 nM
- solubility thermodynamic at 24 h [4]: 19 µM (≈ 5.63 µg/mL)
- IC50 [18]: 3450 nM
- IC50 [19]: 98 nM
- IC50 [20]: 247 nM
- IC50 [21]: 5740 nM
- IC50 [22]: > 1000 nM
- Ratio IC50 (Homo sapiens [37]): > 10
- Ratio IC50 (Homo sapiens [38]): > 10
- Ratio IC50 (Homo sapiens [39]): > 400
- Ratio IC50 (Homo sapiens [40]): > 400
- IC50 [23]: 550 nM
- IC50 [24]: 8100 nM
- hepatocyte CLint at 1.5 h (in vitro [32]): 12 µL/min/1e6 cells
- hepatocyte CLint at 1.5 h (in vitro [33]): 74 µL/min/1e6 cells
SMILES: CCC(CC)CNc1c(C(N)=O)cnc2ccc(C#N)cc12
- Ratio IC50 (Homo sapiens [41]): < 10
- IC50 [42]: 2300 nM
